Assay results: ChEMBL document CHEMBL3244101, “2-, 3-, and 4-(alpha, alpha, beta, beta-tetrafluorophenethyl)benzylamines. A new class of antiarrhythmic agents” (J Med Chem, 1977)

What was measured:
[1] = tested on: Canis familiaris; test: Antiarrhythmic activity in anesthetized acute myocardial infarction dog model assessed as normal ECG complexes at 1.25 mg/kg, iv administered 10 mins prior to infarction measured during 1-hr postinfarction period (reference value: 19%); format: functional, Canis lupus familiaris, Heart
How it was run: (§1)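 Sclerosing agent (tetrafluorohexachlorobutane) injected into the anterior descending coronary artery to produce a multifocal ventricular arrhythmia. Single iv dose 10 min before infarction. Segmented ECG tracings over the 1 h after infarction were scored as the percentage of complexes of sinus origin (normal). Saline controls were run alongside.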

[2] = tested on: Canis familiaris; test: Antiarrhythmic activity in anesthetized acute myocardial infarction dog model assessed as normal ECG complexes at 2.5 mg/kg, iv administered 10 mins prior to infarction measured during 1-hr postinfarction period (reference value: 19%); format: functional, Canis lupus familiaris, Heart; how it was run: as §1
[3] = tested on: Canis familiaris; test: Antiarrhythmic activity in iv dosed anesthetized acute myocardial infarction dog model assessed as protection against ventricular arrhythmia development administered 10 mins prior to infarction measured during 1-hr postinfarction period; format: functional, Canis lupus familiaris, Heart; how it was run: as §1
[4] = tested on: Canis familiaris; test: Antiarrhythmic activity in anesthetized acute myocardial infarction dog model assessed as normal ECG complexes at 0.25 mg/kg, iv administered 10 mins prior to infarction measured during 1-hr postinfarction period (reference value: 19%); format: functional, Canis lupus familiaris, Heart; how it was run: as §1
[5] = tested on: Canis familiaris; test: Antiarrhythmic activity in anesthetized acute myocardial infarction dog model assessed as normal ECG complexes at 5 mg/kg, iv administered 10 mins prior to infarction measured during 1-hr postinfarction period (reference value: 19%); format: functional, Canis lupus familiaris, Heart; how it was run: as §1
[6] = tested on: Canis familiaris; test: Antiarrhythmic activity in anesthetized acute myocardial infarction dog model assessed as normal ECG complexes at 0.5 mg/kg, iv administered 10 mins prior to infarction measured during 1-hr postinfarction period (reference value: 19%); format: functional, Canis lupus familiaris, Heart; how it was run: as §1
[7] = tested on: Canis familiaris; test: Antiarrhythmic activity in anesthetized acute myocardial infarction dog model assessed as normal ECG complexes at 10 mg/kg, po administered 120 mins prior to infarction measured post-infarction; format: functional, Canis lupus familiaris, Heart
How it was run: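 Oral dosing 120 min before infarction in the same intracoronary tetrafluorohexachlorobutane arrhythmia model. Protection was read from ECG complexes after infarction, as the percentage that were normal.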

[8] = tested on: Canis familiaris; test: Antiarrhythmic activity in anesthetized acute myocardial infarction dog model assessed as normal ECG complexes at 0.06 mg/kg, iv administered 10 mins prior to infarction measured during 1-hr postinfarction period (reference value: 19%); format: functional, Canis lupus familiaris, Heart; how it was run: as §1
[9] = tested on: Canis familiaris; test: Effect on cardiac conduction in anesthetized acute myocardial infarction dog model assessed as increase in PR interval at 5 mg/kg, iv administered 10 mins prior to infarction measured after 10 mins (reference value: 0 ms); format: functional, Canis lupus familiaris, Heart
[10] = tested on: Canis familiaris; test: Reduction in heart rate in anesthetized acute myocardial infarction dog model at 2.5 mg/kg, iv administered 10 mins prior to infarction (reference value: 6 bpm); format: functional, Canis lupus familiaris
[11] = tested on: Canis familiaris; test: Myocardial depressant activity in iv dosed anesthetized dog at higher doses; format: ADME, organism-based, Canis lupus familiaris, Myocardium; conditions: in vivo
[12] = tested on: Canis familiaris; test: Effect on cardiac conduction in anesthetized acute myocardial infarction dog model assessed as increase in PR interval at 2.5 mg/kg, iv administered 10 mins prior to infarction measured after 10 mins (reference value: 0 ms); format: functional, Canis lupus familiaris, Heart
[13] = tested on: Canis familiaris; test: Hypotensive activity in iv dosed anesthetized dog at higher doses; format: ADME, organism-based, Canis lupus familiaris; conditions: in vivo
[14] = tested on: Canis familiaris; test: Reduction in heart rate in anesthetized acute myocardial infarction dog model at 5 mg/kg, iv administered 10 mins prior to infarction (reference value: 6 bpm); format: functional, Canis lupus familiaris
[15] = tested on: Canis familiaris; test: Effect on cardiac conduction in anesthetized acute myocardial infarction dog model assessed as increase in QT duration at 2.5 mg/kg, iv administered 10 mins prior to infarction measured after 10 mins (reference value: 2 ms); format: functional, Canis lupus familiaris, Heart
[16] = tested on: Canis familiaris; test: Effect on cardiac conduction in anesthetized acute myocardial infarction dog model assessed as increase in QT duration at 5 mg/kg, iv administered 10 mins prior to infarction measured after 10 mins (reference value: 2 ms); format: functional, Canis lupus familiaris, Heart
[17] = Canis lupus familiaris, Heart, iv, read-out: ED75

SMILES	Activity [1] [%]	Activity [2] [%]	ED75 [3, 17] [mg/kg]	Activity [4] [%]	Activity [6] [%]	also measured
CC(N)c1ccc(C(F)(F)C(F)(F)c2ccccc2)cc1.Cl (centres undefined)	25	80	4			
CN(C)C(C)(C)c1ccc(C(F)(F)C(F)(F)c2ccccc2)cc1.Cl	53	83	2.1			
NCc1ccccc1C(F)(F)C(F)(F)c1ccc(F)cc1	52	74	3	20		
Br.FC(F)(c1ccccc1)C(F)(F)c1cccc2c1CNC2		51	7			Activity [5]: 71%
CNC(C)c1ccccc1C(F)(F)C(F)(F)c1ccccc1.O=C(O)/C=C\C(=O)O (centres undefined)	91	88	0.88	35	59	
Br.FC(F)(c1ccccc1)C(F)(F)c1cccc(CNCc2ccccc2)c1CNCc1ccccc1	98	99	0.64		65	
Cl.NCCc1ccccc1C(F)(F)C(F)(F)c1ccccc1		88	2		27	
Cl.FC(F)(c1ccccc1)C(F)(F)c1ccccc1CNCc1ccccc1			0.84	23	74	
CNC(C)(C)c1ccc(C(F)(F)C(F)(F)c2ccccc2)cc1.Cl	86	99	0.5	68	65	Activity [7]: >=80%; Activity [8]: 27%
CNC(C)c1ccccc1C(F)(F)C(F)(F)c1ccccc1.O=C(O)C(O)C(O)C(=O)O (single isomer, unassigned; (+))	72					ED75 [3]: 2 mg/kg; Activity ([6]; 0.5 mg/kg): 26%
CC(C)(N)c1cccc(C(F)(F)C(F)(F)c2ccccc2)c1.Cl	45	80	2.7			
O=C1NC(=O)C(c2ccccc2)(c2ccccc2)N1 [PHENYTOIN]		17				Activity [5]: 40%; Time [9]: 8 ms; Activity [10]: 11 bpm; Activity [11]: Toxic; Time [12]: 10 ms; Activity [13]: Toxic; Activity [14]: 13 bpm; Time [15]: 5 ms; Time [16]: 3 ms
CN(C)Cc1ccccc1C(F)(F)C(F)(F)c1ccccc1.Cl		61	4.8			Activity [5]: 75%
Cc1ccc(C(F)(F)C(F)(F)c2ccc(C(C)(C)N)cc2)cc1.Cl	75	88	1.4	52		Activity [8]: 15%
